According to ChEMBL document CHEMBL1134635, “Aziridinyl quinone antitumor agents based on indoles and cyclopent[b]indoles: structure-activity relationships for cytotoxicity and antitumor activity” (2001):

Biological target: NAD(P)H dehydrogenase [quinone] 1 (Homo sapiens) (UniProt P15559)
Assay: The substrate specificity obtained from the ratio of Vmax to KM for human DT-diaphorase (from non-small-cell lung NCI-H460 cell line)
Format: cell-based
Conditions: not given
In short: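 Recombinant human DT-diaphorase (from NCI-H460) at 1.4 × 10^-9 M final with 0.3 mM NADH in Tris buffer, quinone 1.3 × 10-6 to 6.7 × 10^-5 M final from a 4.0 mM DMSO stock. Both parts argon-purged 20 min and held at 30 °C 10 min, then mixed.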

Sequence of NAD(P)H dehydrogenase [quinone] 1 (Homo sapiens) (P15559 whole entry): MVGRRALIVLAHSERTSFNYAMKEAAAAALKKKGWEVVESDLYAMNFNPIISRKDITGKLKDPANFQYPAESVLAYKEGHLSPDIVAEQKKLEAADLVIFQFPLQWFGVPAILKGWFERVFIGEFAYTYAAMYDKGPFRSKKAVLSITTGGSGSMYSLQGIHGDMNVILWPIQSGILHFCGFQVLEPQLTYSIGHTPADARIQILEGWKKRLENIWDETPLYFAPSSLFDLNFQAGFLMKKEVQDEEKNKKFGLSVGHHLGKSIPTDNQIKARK

| SMILES | Ratio |
| --- | --- |
| CC(=O)OC1CCc2c3c(n(C)c21)C(=O)C(N1CC1)=C(C)C3=O (configuration not stated) | 30000 |
| O=C1C=C(N2CC2)C(=O)c2c1[nH]c(CO)c2CO | 587000 |
| CCOC(=O)c1[nH]c2c(c1CO)C(=O)C(N1CC1)=C(C)C2=O | 403000 |
| O=C1C=C(N2CC2)C(=O)c2c1[nH]c1c2CCC1O (configuration not stated) | 405000 |
| CC(=O)OC1CCc2c3c(n(C(C)=O)c21)C(=O)C(C)=C(N1CC1)C3=O (configuration not stated) | 132000 |
| CC(=O)OC1CCc2c3c(n(C(C)=O)c21)C(=O)C(N1CC1)=C(C)C3=O (configuration not stated) | 56200 |
| CC(=O)OCc1[nH]c2c(c1COC(C)=O)C(=O)C(C)=C(N1CC1)C2=O | 158000 |
| CCOC(=O)c1[nH]c2c(c1CO)C(=O)C(N1CC1)=CC2=O | 4.3e+06 |
| O=C1C(N2CC2)=CC(=O)c2c1[nH]c(CO)c2CO | 274000 |
| CC1=C(N2CC2)C(=O)c2c([nH]c(CO)c2CO)C1=O | 81500 |
| CCOC(=O)c1[nH]c2c(c1COC(C)=O)C(=O)C(N1CC1)=CC2=O | 722000 |
| CC(=O)OC1CCc2c1[nH]c1c2C(=O)C(N2CC2)=CC1=O (configuration not stated) | 651000 |
| CC(=O)OC1CCc2c1[nH]c1c2C(=O)C=C(N2CC2)C1=O (configuration not stated) | 802000 |
| O=C1C(N2CC2)=CC(=O)c2c1[nH]c1c2CCC1O (configuration not stated) | 128000 |
| CC(=O)OC1CCc2c3c(n(C(C)=O)c21)C(=O)C(N1CC1)=CC3=O (configuration not stated) | 234000 |

Tested on: Nucleic Acid
Assay: % of DNA reductive alkylation determined by catalytic reduction of aziridinyl quinones in presence of 600 bp calf thymus DNA
Format: functional
Set-up: concentration or dose not given beside the values
Conditions: Bos taurus
In short: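 Calf thymus DNA (1-2 mg, sonicated to ~600 bp) in 0.05 M Tris pH 7.4 with Pd/C, quinone added at 5:1 base pair equivalents in DMSO. Degassed under argon, H2-purged 10 min, argon-purged, then 30 °C for 24 h anaerobically. Catalyst filtered off, DNA ethanol-precipitated twice, and alkylation quantified by absorbance at 550 nm (ε 800 M-1 cm-1).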

| SMILES | Activity [%] |
| --- | --- |
| CC(=O)OC1CCc2c3c(n(C)c21)C(=O)C(N1CC1)=C(C)C3=O (configuration not stated) | 1.4 |
| O=C1C=C(N2CC2)C(=O)c2c1[nH]c(CO)c2CO | 16.7 |
| CCOC(=O)c1[nH]c2c(c1CO)C(=O)C(N1CC1)=C(C)C2=O | 5.6 |
| O=C1C=C(N2CC2)C(=O)c2c1[nH]c1c2CCC1O (configuration not stated) | 22.5 |
| CC(=O)OC1CCc2c3c(n(C(C)=O)c21)C(=O)C(C)=C(N1CC1)C3=O (configuration not stated) | 1.2 |
| CC(=O)OC1CCc2c3c(n(C(C)=O)c21)C(=O)C(N1CC1)=C(C)C3=O (configuration not stated) | 9 |
| CC(=O)OCc1[nH]c2c(c1COC(C)=O)C(=O)C(C)=C(N1CC1)C2=O | 37 |
| CCOC(=O)c1[nH]c2c(c1CO)C(=O)C(N1CC1)=CC2=O | 37 |
| O=C1C(N2CC2)=CC(=O)c2c1[nH]c(CO)c2CO | 3.4 |
| CC1=C(N2CC2)C(=O)c2c([nH]c(CO)c2CO)C1=O | 2 |
| CCOC(=O)c1[nH]c2c(c1COC(C)=O)C(=O)C(N1CC1)=CC2=O | 91.2 |
| CC(=O)OC1CCc2c1[nH]c1c2C(=O)C(N2CC2)=CC1=O (configuration not stated) | 34 |
| CC(=O)OC1CCc2c1[nH]c1c2C(=O)C=C(N2CC2)C1=O (configuration not stated) | 29 |
| O=C1C(N2CC2)=CC(=O)c2c1[nH]c1c2CCC1O (configuration not stated) | 30 |
| CC(=O)OC1CCc2c3c(n(C(C)=O)c21)C(=O)C(N1CC1)=CC3=O (configuration not stated) | 12 |

Tested on: NCI-H460
Assay: Concentration required for total growth inhibition against NSC H460 cell line.
Format: functional
Conditions: Homo sapiens, read-out: Log TGI (converted)

| SMILES | TGI [nM] |
| --- | --- |
| O=C1C=C(N2CC2)C(=O)c2c1[nH]c1c2CCC1O (configuration not stated) | 102 |

Tested on: NCI-H460
Assay: Concentration of the drug required for total growth inhibition against NSC H460 cell line.
Format: functional
Conditions: Homo sapiens, read-out: Log TGI (converted)

| SMILES | TGI [nM] |
| --- | --- |
| CCOC(=O)c1[nH]c2c(c1CO)C(=O)C(N1CC1)=C(C)C2=O | 10.2 |
| CC(=O)OC1CCc2c3c(n(C(C)=O)c21)C(=O)C(N1CC1)=C(C)C3=O (configuration not stated) | 437 |
| CC(=O)OCc1[nH]c2c(c1COC(C)=O)C(=O)C(C)=C(N1CC1)C2=O | 178 |
| CCOC(=O)c1[nH]c2c(c1CO)C(=O)C(N1CC1)=CC2=O | 100 |
| O=C1C(N2CC2)=CC(=O)c2c1[nH]c(CO)c2CO | 1150 |
| CC1=C(N2CC2)C(=O)c2c([nH]c(CO)c2CO)C1=O | 32.4 |
| CCOC(=O)c1[nH]c2c(c1COC(C)=O)C(=O)C(N1CC1)=CC2=O | 170 |
| O=C1C(N2CC2)=CC(=O)c2c1[nH]c1c2CCC1O (configuration not stated) | 57.5 |

Tested on: Panel NCI-60 (60 carcinoma cell lines)
Assay: Cancer specificity was measured from the +/- value under average log LC50 NCI 60-cell line.
Format: functional
Conditions: Homo sapiens, read-out: Average log LC50 (converted)

| SMILES | CC50 [nM] |
| --- | --- |
| O=C1C=C(N2CC2)C(=O)c2c1[nH]c1c2CCC1O (configuration not stated) | 2190 |

Tested on: Panel NCI-60 (60 carcinoma cell lines)
Assay: Cancer specificity was measured from the +/- value under average log LC50 60-cell line.
Format: functional
Conditions: Homo sapiens, read-out: Average log LC50 (converted)

| SMILES | LC50 [nM] |
| --- | --- |
| CCOC(=O)c1[nH]c2c(c1CO)C(=O)C(N1CC1)=C(C)C2=O | 2040 |
| CC(=O)OC1CCc2c3c(n(C(C)=O)c21)C(=O)C(N1CC1)=C(C)C3=O (configuration not stated) | 25100 |
| CC(=O)OCc1[nH]c2c(c1COC(C)=O)C(=O)C(C)=C(N1CC1)C2=O | 30200 |
| CCOC(=O)c1[nH]c2c(c1CO)C(=O)C(N1CC1)=CC2=O | 1620 |
| O=C1C(N2CC2)=CC(=O)c2c1[nH]c(CO)c2CO | 8510 |
| CC1=C(N2CC2)C(=O)c2c([nH]c(CO)c2CO)C1=O | 2880 |
| CCOC(=O)c1[nH]c2c(c1COC(C)=O)C(=O)C(N1CC1)=CC2=O | 2400 |
| O=C1C(N2CC2)=CC(=O)c2c1[nH]c1c2CCC1O (configuration not stated) | 2570 |

Tested on: NCI-H460
Assay: Concentration of the drug required for 50% growth inhibition against NSC (non small cell) H460 cell line.
Format: functional
Conditions: Homo sapiens

| SMILES | GI50 [nM] |
| --- | --- |
| CCOC(=O)c1[nH]c2c(c1CO)C(=O)C(N1CC1)=C(C)C2=O | 10 |
| CC(=O)OC1CCc2c3c(n(C(C)=O)c21)C(=O)C(N1CC1)=C(C)C3=O (configuration not stated) | 83.2 |
| CC(=O)OCc1[nH]c2c(c1COC(C)=O)C(=O)C(C)=C(N1CC1)C2=O | 35.5 |
| CCOC(=O)c1[nH]c2c(c1CO)C(=O)C(N1CC1)=CC2=O | 10 |
| O=C1C(N2CC2)=CC(=O)c2c1[nH]c(CO)c2CO | 138 |
| CC1=C(N2CC2)C(=O)c2c([nH]c(CO)c2CO)C1=O | 10 |
| CCOC(=O)c1[nH]c2c(c1COC(C)=O)C(=O)C(N1CC1)=CC2=O | 37.1 |
| O=C1C(N2CC2)=CC(=O)c2c1[nH]c1c2CCC1O (configuration not stated) | 7.24 |

Tested on: B16
Assay: Treated over control values(T/C) were measured at day 25 by B16 melanoma syngraft assay at 2 mg/kg/day on day 1 after sc tumor implantation of 10 E(5) cells
Format: functional, Mus musculus
Conditions: route subcutaneous
In short: (§1)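 B16 melanoma syngraft in C57/bl mice, 10^5 cells implanted subcutaneously in the front flank on day 0. T/C recorded at day 25. Toxic means early lethality, or ≥50% lethality before any control deaths.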

| SMILES | Activity [%] |
| --- | --- |
| O=C1C=C(N2CC2)C(=O)c2c1[nH]c(CO)c2CO | >50 |
| CC(=O)OC1CCc2c3c(n(C(C)=O)c21)C(=O)C(N1CC1)=C(C)C3=O (configuration not stated) | 37 |
| CC(=O)OCc1[nH]c2c(c1COC(C)=O)C(=O)C(C)=C(N1CC1)C2=O | 74 |
| CC1=C(N2CC2)C(=O)c2c([nH]c(CO)c2CO)C1=O | 36 |
| CC(=O)OC1CCc2c3c(n(C(C)=O)c21)C(=O)C(N1CC1)=CC3=O (configuration not stated) | 50 |

Tested on: B16
Assay: Treated over control values(T/C) were measured at day 25 by B16 melanoma syngraft assay at 3 mg/kg/day on day 5 after sc tumor implantation of 10 E(5) cells
Format: functional, Mus musculus
Conditions: route subcutaneous
In short: as §1

| SMILES | Activity [%] |
| --- | --- |
| O=C1C=C(N2CC2)C(=O)c2c1[nH]c(CO)c2CO | >50 |
| CC(=O)OC1CCc2c3c(n(C(C)=O)c21)C(=O)C(N1CC1)=C(C)C3=O (configuration not stated) | 15 |
| CC(=O)OCc1[nH]c2c(c1COC(C)=O)C(=O)C(C)=C(N1CC1)C2=O | >50 |
| CC1=C(N2CC2)C(=O)c2c([nH]c(CO)c2CO)C1=O | >50 |
| CC(=O)OC1CCc2c3c(n(C(C)=O)c21)C(=O)C(N1CC1)=CC3=O (configuration not stated) | >50 |

Tested on: NCI-H460
Assay: Concentration required for 50% cell kill against NSC H460 cell line.
Format: functional
Conditions: Homo sapiens, read-out: Log LC50 (the source's name) (converted)

| SMILES | CC50 [nM] |
| --- | --- |
| O=C1C=C(N2CC2)C(=O)c2c1[nH]c1c2CCC1O (configuration not stated) | 295 |

Tested on: NCI-H460
Assay: Concentration required for 50% cell kill. against NSC H460 cell line.
Format: functional
Conditions: Homo sapiens

| SMILES | LC50 [nM] |
| --- | --- |
| CC(=O)OC1CCc2c3c(n(C(C)=O)c21)C(=O)C(N1CC1)=C(C)C3=O (configuration not stated) | 5010 |
| CCOC(=O)c1[nH]c2c(c1CO)C(=O)C(N1CC1)=CC2=O | 631 |
| O=C1C(N2CC2)=CC(=O)c2c1[nH]c(CO)c2CO | 11700 |
| CC1=C(N2CC2)C(=O)c2c([nH]c(CO)c2CO)C1=O | 1170 |

Same assay, conditions: Homo sapiens, read-out: Log LC50 (the source's name) (converted)

| SMILES | CC50 [nM] |
| --- | --- |
| CCOC(=O)c1[nH]c2c(c1CO)C(=O)C(N1CC1)=C(C)C2=O | 87.1 |
| CC(=O)OCc1[nH]c2c(c1COC(C)=O)C(=O)C(C)=C(N1CC1)C2=O | 603 |
| CCOC(=O)c1[nH]c2c(c1COC(C)=O)C(=O)C(N1CC1)=CC2=O | 603 |
| O=C1C(N2CC2)=CC(=O)c2c1[nH]c1c2CCC1O (configuration not stated) | 1780 |

Tested on: NCI-H460
Assay: Concentration required for 50% growth inhibition against NSC (non small cell) H460 cell line.
Format: functional
Conditions: Homo sapiens

| SMILES | GI50 [nM] |
| --- | --- |
| O=C1C=C(N2CC2)C(=O)c2c1[nH]c1c2CCC1O (configuration not stated) | 10 |

Tested on: B16
Assay: Treated over control values(T/C) were measured at day 25 by B16 melanoma syngraft assay at 5 mg/kg/day on day 9 after sc tumor implantation of 10 E(5) cells
Format: functional, Mus musculus
Conditions: route subcutaneous
In short: as §1

| SMILES | Activity [%] |
| --- | --- |
| O=C1C=C(N2CC2)C(=O)c2c1[nH]c(CO)c2CO | >50 |
| CC(=O)OC1CCc2c3c(n(C(C)=O)c21)C(=O)C(N1CC1)=C(C)C3=O (configuration not stated) | 15 |
| CC(=O)OCc1[nH]c2c(c1COC(C)=O)C(=O)C(C)=C(N1CC1)C2=O | >50 |
| CC1=C(N2CC2)C(=O)c2c([nH]c(CO)c2CO)C1=O | >50 |
| CC(=O)OC1CCc2c1[nH]c1c2C(=O)C=C(N2CC2)C1=O (configuration not stated) | >50 |
| CC(=O)OC1CCc2c3c(n(C(C)=O)c21)C(=O)C(N1CC1)=CC3=O (configuration not stated) | >50 |
